The values below come from ChEMBL document CHEMBL4680371, “Design and Structure-Activity Relationship of a Potent Furin Inhibitor Derived from Influenza Hemagglutinin” (ACS Med Chem Lett, 2021).

Activity calls are given as the source filed them. No cut-off for these calls is given here.

Series [1] can be described thus: Half life in CD1 mouse plasma by LC-MS/MS analysis. Type of series: ADME, cell-free. Conditions: for half-life: CD1, mouse. In outline:
(§1)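 Peptide incubated ex vivo in mouse plasma at 37 °C and sampled at several time points, using the ng/mL concentration range. Intact peptide quantified by high-resolution mass spectrometry and expressed as percentage remaining; t1/2 derived from the time course. Each time point run in triplicate; mean and mean ± SD reported.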

Series [2] deals with T1, Furin (Homo sapiens, UniProt P09958). The series is described as follows: Inhibition of recombinant soluble human furin using pyroGlu-Arg-Thr-Lys-Arg-methyl-coumaryl-7-amide as substrate measured after 1 hr. In outline:
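Soluble human recombinant furin was tested in a competitive kinetic assay. Ki is reported as the mean ± SD of at least two independent experiments.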

The nature of series [3]: Stability of the compound in CD1 mouse plasma assessed as intact compound remaining measured after 2 mins by LC-MS/MS analysis. The class given is ADME, cell-free. The note with it: read-out: Stabilty. In outline:
as §1

Series [4] concerns the target T1, Furin. The series is described as follows: Potency index, ratio of CF1 Ki to test compound Ki for recombinant soluble human furin using pyroGlu-Arg-Thr-Lys-Arg-methyl-coumaryl-7-amide as substrate measured after 1 hr.
The target in series [5] is T2, Proprotein convertase subtilisin/kexin type 7 (Homo sapiens) (UniProt Q16549).
T2 sequence (whole entry): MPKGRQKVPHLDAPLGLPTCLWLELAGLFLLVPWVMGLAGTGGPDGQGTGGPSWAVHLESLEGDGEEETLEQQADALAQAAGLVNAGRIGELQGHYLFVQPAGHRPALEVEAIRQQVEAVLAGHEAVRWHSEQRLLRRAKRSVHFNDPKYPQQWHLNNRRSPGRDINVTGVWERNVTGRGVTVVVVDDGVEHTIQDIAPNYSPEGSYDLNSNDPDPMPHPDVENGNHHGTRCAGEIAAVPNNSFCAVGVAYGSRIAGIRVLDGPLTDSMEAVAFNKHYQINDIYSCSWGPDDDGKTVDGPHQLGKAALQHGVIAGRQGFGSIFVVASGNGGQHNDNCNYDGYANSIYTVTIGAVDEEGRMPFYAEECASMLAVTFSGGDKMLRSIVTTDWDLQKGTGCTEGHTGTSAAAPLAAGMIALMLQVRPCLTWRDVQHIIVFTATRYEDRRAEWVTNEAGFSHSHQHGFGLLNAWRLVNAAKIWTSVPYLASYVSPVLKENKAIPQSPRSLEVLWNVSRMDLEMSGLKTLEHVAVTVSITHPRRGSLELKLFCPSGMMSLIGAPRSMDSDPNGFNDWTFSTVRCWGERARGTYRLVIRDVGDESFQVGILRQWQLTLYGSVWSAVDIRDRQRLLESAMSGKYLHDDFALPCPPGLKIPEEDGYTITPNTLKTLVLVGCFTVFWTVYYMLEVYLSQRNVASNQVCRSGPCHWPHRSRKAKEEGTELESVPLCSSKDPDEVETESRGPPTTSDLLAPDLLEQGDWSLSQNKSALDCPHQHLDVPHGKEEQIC
The series is described as follows: Inhibition of recombinant soluble human PC7 using pyroGlu-Arg-Thr-Lys-Arg-methyl-coumaryl-7-amide as substrate measured after 1 hr.

Series [6] addresses T3, Proprotein convertase subtilisin/kexin type 6 (Homo sapiens) (UniProt P29122).
T3 sequence (whole entry): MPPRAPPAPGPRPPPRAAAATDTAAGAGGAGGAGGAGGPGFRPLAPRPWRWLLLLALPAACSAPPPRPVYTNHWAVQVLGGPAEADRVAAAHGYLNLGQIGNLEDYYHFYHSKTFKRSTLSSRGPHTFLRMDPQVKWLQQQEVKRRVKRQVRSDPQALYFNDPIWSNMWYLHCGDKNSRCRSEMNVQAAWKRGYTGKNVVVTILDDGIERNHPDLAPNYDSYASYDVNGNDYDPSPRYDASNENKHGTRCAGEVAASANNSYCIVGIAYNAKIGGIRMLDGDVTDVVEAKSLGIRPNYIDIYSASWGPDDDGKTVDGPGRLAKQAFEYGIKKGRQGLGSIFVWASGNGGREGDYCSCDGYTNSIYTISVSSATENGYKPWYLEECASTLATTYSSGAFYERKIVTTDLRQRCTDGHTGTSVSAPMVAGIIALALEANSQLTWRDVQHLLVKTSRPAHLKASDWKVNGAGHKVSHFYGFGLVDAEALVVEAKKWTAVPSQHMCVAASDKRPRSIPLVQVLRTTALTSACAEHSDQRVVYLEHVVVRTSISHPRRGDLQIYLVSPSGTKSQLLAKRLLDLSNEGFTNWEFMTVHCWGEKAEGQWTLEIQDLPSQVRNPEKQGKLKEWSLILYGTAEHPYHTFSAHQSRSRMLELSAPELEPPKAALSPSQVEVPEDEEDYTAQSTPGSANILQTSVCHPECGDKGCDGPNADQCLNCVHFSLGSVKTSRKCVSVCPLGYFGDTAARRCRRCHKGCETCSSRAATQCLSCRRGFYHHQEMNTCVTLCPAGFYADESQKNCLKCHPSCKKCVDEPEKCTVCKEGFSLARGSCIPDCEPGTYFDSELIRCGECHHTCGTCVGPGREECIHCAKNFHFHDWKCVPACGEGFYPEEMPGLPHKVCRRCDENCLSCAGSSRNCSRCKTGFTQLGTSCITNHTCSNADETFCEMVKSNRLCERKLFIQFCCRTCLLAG
In words: Inhibition of recombinant soluble human PACE4 using pyroGlu-Arg-Thr-Lys-Arg-methyl-coumaryl-7-amide as substrate measured after 1 hr.

Series [7] addresses Proprotein convertase subtilisin/kexin type 5 (Homo sapiens) (UniProt Q92824). In words: Inhibition of recombinant soluble human PC5 using pyroGlu-Arg-Thr-Lys-Arg-methyl-coumaryl-7-amide as substrate measured after 1 hr.

T1 sequence (P09958 whole entry): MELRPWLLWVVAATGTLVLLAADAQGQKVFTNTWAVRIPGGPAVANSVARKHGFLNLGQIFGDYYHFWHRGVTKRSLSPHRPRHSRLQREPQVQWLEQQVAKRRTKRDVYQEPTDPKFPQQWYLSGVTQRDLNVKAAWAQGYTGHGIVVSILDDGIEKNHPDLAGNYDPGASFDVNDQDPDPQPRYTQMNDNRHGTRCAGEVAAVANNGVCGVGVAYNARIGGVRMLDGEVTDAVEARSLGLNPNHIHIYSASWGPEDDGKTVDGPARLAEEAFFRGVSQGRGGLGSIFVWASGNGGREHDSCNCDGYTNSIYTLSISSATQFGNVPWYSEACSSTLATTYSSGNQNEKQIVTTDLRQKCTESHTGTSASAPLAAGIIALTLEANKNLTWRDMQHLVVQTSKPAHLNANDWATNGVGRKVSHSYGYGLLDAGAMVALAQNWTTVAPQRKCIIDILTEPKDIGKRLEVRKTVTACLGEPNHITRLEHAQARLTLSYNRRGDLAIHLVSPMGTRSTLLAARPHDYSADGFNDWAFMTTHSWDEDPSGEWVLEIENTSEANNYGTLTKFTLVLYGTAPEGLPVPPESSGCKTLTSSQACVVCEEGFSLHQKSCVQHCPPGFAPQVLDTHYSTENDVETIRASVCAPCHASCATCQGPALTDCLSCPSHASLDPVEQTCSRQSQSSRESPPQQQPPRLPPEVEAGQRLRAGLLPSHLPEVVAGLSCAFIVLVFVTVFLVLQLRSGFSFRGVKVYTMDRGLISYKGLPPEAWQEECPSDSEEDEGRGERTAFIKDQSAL
Sequence of Proprotein convertase subtilisin/kexin type 5 (Homo sapiens) (Q92824 whole entry): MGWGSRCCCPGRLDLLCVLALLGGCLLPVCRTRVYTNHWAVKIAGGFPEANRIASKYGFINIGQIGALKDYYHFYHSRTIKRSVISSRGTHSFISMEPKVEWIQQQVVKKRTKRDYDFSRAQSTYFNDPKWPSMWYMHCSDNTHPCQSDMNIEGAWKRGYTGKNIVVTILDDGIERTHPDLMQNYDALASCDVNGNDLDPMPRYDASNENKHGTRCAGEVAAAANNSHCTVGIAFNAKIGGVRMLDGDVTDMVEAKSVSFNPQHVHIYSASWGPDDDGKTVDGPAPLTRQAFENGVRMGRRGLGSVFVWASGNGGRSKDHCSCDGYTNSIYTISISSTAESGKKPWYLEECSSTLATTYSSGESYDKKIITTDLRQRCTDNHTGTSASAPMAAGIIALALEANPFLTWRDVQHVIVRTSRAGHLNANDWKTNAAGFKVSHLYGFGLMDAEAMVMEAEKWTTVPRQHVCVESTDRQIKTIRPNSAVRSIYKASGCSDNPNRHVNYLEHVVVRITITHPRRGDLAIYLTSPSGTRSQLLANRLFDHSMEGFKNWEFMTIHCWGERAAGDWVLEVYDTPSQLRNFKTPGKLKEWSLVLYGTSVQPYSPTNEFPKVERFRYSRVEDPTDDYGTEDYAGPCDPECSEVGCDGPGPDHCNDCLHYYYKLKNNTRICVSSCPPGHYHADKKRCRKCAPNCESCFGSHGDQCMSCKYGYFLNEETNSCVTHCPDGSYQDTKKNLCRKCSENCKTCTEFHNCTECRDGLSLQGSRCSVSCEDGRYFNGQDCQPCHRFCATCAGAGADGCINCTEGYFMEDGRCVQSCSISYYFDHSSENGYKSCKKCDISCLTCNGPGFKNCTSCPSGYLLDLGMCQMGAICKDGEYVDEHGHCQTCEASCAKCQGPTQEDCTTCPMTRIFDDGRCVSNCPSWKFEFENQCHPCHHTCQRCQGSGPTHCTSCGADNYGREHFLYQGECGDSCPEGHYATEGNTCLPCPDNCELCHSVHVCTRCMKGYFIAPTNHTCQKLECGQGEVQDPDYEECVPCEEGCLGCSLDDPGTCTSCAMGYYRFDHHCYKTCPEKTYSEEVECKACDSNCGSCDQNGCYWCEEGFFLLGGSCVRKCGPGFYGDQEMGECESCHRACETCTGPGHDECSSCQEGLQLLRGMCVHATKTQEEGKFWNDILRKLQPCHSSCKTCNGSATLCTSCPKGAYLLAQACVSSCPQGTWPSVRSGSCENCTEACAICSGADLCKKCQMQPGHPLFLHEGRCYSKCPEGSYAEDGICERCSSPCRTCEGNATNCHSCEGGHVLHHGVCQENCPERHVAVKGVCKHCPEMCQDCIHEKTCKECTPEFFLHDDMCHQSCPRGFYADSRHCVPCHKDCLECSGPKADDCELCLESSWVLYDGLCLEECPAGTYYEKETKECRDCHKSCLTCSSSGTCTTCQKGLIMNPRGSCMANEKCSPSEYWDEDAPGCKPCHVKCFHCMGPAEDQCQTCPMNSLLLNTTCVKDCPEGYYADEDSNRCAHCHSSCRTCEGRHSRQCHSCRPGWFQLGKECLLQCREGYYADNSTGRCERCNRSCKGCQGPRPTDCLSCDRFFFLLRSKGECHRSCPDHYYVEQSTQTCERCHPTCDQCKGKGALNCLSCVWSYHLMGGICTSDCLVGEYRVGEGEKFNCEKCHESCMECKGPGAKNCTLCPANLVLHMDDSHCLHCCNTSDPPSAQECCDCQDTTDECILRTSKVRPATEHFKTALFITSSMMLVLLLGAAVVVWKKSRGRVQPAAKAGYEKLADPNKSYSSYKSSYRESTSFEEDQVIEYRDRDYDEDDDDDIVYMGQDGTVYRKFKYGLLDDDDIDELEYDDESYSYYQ

On to `CC(=O)N[C@@H](Cc1ccccc1)C(=O)N[C@@H](C)C(=O)N[C@@H](CCCNC(=N)N)C(=O)N[C@@H](CCCNC(=N)N)C(=O)N[C@@H](CCCNC(=N)N)C(=O)N[C@@H](CCCCN)C(=O)N[C@@H](CCCCN)C(=O)N[C@@H](CCCNC(=N)N)C(=O)N[C@H](C(N)=O)[C@@H](C)O`, for which, in series [1], the half-life – broadly, how long it takes for the measured level to halve – is 33.6 s. For the same compound, the Ki (commonly a measure of affinity in units of concentration, obtained from inhibition or displacement) at Furin [2] came out at 14 nM.
In the same order, the values of `CC(=O)N[C@@H](CCCNC(=N)N)C(=O)N[C@@H](Cc1ccccc1)C(=O)N[C@@H](CCCNC(=N)N)C(=O)N[C@@H](CCCNC(=N)N)C(=O)N[C@@H](CCCNC(=N)N)C(=O)N[C@@H](CCCCN)C(=O)N[C@@H](CCCCN)C(=O)N[C@@H](CCCNC(=N)N)C(=O)N[C@H](C(N)=O)[C@@H](C)O` are 57.6 s and 23 nM.
In series [1], `CC[C@H](NC(=O)[C@H](CCCNC(=N)N)NC(=O)[C@H](C)NC(=O)[C@H]1CCCN1C(C)=O)C(=O)N[C@@H](CCCNC(=N)N)C(=O)N[C@@H](CCCCN)C(=O)N[C@@H](CCCCN)C(=O)N[C@@H](CCCNC(=N)N)C(=O)N[C@H](C(N)=O)[C@@H](C)O` returned a half-life of 66.6 s. For the same compound, the inhibitory constant (Ki) at Furin [2] came out at 11 nM. Further, in series [3], the remaining at 2 min turned out to be 25%.
Regarding `CC(=O)N[C@@H](CCCNC(=N)N)C(=O)N[C@@H](C)C(=O)N[C@@H](Cc1ccccc1)C(=O)N[C@@H](CCCNC(=N)N)C(=O)N[C@@H](CCCNC(=N)N)C(=O)N[C@@H](CCCCN)C(=O)N[C@@H](CCCCN)C(=O)N[C@@H](CCCNC(=N)N)C(=O)N[C@H](C(N)=O)[C@@H](C)O`, in series [1], the half-life was found to be 12.6 s. At Furin [2], the inhibitory constant (Ki) was 29 nM.
Consider `CC(=O)N[C@@H](CCCNC(=N)N)C(=O)N[C@@H](C)C(=O)N[C@@H](CCCNC(=N)N)C(=O)N[C@H](C(=O)N[C@@H](CCCNC(=N)N)C(=O)N[C@@H](CCCCN)C(=O)N[C@@H](CCCCN)C(=O)N[C@@H](CCCNC(=N)N)C(=O)N[C@H](C(N)=O)[C@@H](C)O)C(C)C`, for which the inhibitory constant (Ki) at Furin [2] stood at 7 nM. Also, the Ratio Ki on Furin [4] was 2.
In series [1] (mouse), `CC(=O)N[C@@H](CCCNC(=N)N)C(=O)N[C@@H](C)C(=O)N[C@@H](CCCNC(=N)N)C(=O)N[C@@H](CCCNC(=N)N)C(=O)N[C@@H](CCCNC(=N)N)C(=O)N[C@@H](CCCCN)C(=O)N[C@@H](CCCCN)C(=O)N[C@@H](CCCNC(=N)N)C(=O)N[C@H](C(N)=O)[C@@H](C)O` displayed a t1/2 of 212 s. Also, the Ki on Furin [2] is 15 nM. In series [5], the inhibition entry is “inactive”. For the same compound, the inhibition entry in series [6] and in series [7] was “Active” each time.
For the compound `CC(=O)N[C@@H](CCCNC(=N)N)C(=O)N[C@@H](C)C(=O)N[C@@H](CCCNC(=N)N)C(=O)N[C@@H](CCCNC(=N)N)C(=O)N[C@@H](CCCNC(=N)N)C(=O)N[C@@H](CCCCN)C(=O)N[C@@H](CCCCN)C(=O)NN(CCCNC(=N)N)CC(=O)N[C@@H](Cc1ccccc1)C(N)=O`, the half-life in series [1] stood at 155 s. For the same compound, on Furin [2], the Ki came out at 2500 nM.
In the case of `CC(=O)N[C@@H](CCCNC(=N)N)C(=O)N[C@@H](C)C(=O)N[C@@H](CCCNC(=N)N)C(=O)N[C@@H](CC(N)=O)C(=O)N[C@@H](CCCNC(=N)N)C(=O)N[C@@H](CCCCN)C(=O)N[C@@H](CCCCN)C(=O)N[C@@H](CCCNC(=N)N)C(=O)N[C@H](C(N)=O)[C@@H](C)O`, at Furin [2], the inhibition constant Ki is 18 nM. For the same compound, in series [5], the inhibition result is “inactive”. Moreover, the inhibition entry in series [6] and in series [7] was “Active” in each case.
`CC(=O)N[C@@H](CCCNC(=N)N)C(=O)N[C@@H](C)C(=O)N[C@@H](CCCNC(=N)N)C(=O)N[C@@H](Cc1ccccc1)C(=O)N[C@@H](CCCNC(=N)N)C(=O)N[C@@H](CCCCN)C(=O)N[C@@H](CCCCN)C(=O)N[C@@H](CCCNC(=N)N)C(=O)N[C@H](C(N)=O)[C@@H](C)O`: the half-life in series [1] came out at 19.2 s. Moreover, the inhibition constant (Ki) on Furin [2] was 21 nM. In series [5], the inhibition result is “inactive”. Besides, the inhibition entry in series [6] and in series [7] was “Active” throughout.
Take `CC[C@H](C)[C@H](NC(=O)[C@H](CCCNC(=N)N)NC(=O)[C@H](C)NC(=O)[C@H](CCCNC(=N)N)NC(C)=O)C(=O)N[C@@H](CCCNC(=N)N)C(=O)N[C@@H](CCCCN)C(=O)N[C@@H](CCCCN)C(=O)N[C@@H](CCCNC(=N)N)C(=O)N[C@H](C(N)=O)[C@@H](C)O`: the inhibition constant (Ki) at Furin [2] amounted to 6 nM. Besides, the Ratio Ki on Furin [4] turned out to be 2. Moreover, the inhibition result in series [5] was “inactive”. Besides, the inhibition entry in series [6] and in series [7] was “Active” in each case.
Regarding `CC(=O)N[C@@H](CCCNC(=N)N)C(=O)N[C@@H](C)C(=O)N[C@@H](CCCNC(=N)N)C(=O)N[C@@H](CCCCN)C(=O)N[C@@H](CCCNC(=N)N)C(=O)N[C@@H](CCCCN)C(=O)N[C@@H](CCCCN)C(=O)N[C@@H](CCCNC(=N)N)C(=O)N[C@H](C(N)=O)[C@@H](C)O`, on Furin [2], the Ki turned out to be 7 nM. In addition, the Ratio Ki at Furin [4] was 2.
For the compound `CC(=O)N[C@@H](CCCNC(=N)N)C(=O)N[C@@H](C)C(=O)N[C@@H](Cc1c[nH]c2ccccc12)C(=O)N[C@@H](CCCNC(=N)N)C(=O)N[C@@H](CCCNC(=N)N)C(=O)N[C@@H](CCCCN)C(=O)N[C@@H](CCCCN)C(=O)N[C@@H](CCCNC(=N)N)C(=O)N[C@H](C(N)=O)[C@@H](C)O`, the inhibitory constant (Ki) at Furin [2] is 97 nM.
As to `CC(=O)N[C@@H](CC(=O)O)C(=O)N[C@@H](C)C(=O)N[C@@H](CCCNC(=N)N)C(=O)N[C@@H](CCCNC(=N)N)C(=O)N[C@@H](CCCNC(=N)N)C(=O)N[C@@H](CCCCN)C(=O)N[C@@H](CCCCN)C(=O)N[C@@H](CCCNC(=N)N)C(=O)N[C@H](C(N)=O)[C@@H](C)O`, the inhibition constant Ki on Furin [2] is 20 nM.
Consider `CCCC[C@H](NC(=O)[C@H](CCCNC(=N)N)NC(=O)[C@H](C)NC(=O)[C@H](CCCNC(=N)N)NC(C)=O)C(=O)N[C@@H](CCCNC(=N)N)C(=O)N[C@@H](CCCCN)C(=O)N[C@@H](CCCCN)C(=O)N[C@@H](CCCNC(=N)N)C(=O)N[C@H](C(N)=O)[C@@H](C)O`, for which the inhibitory constant (Ki) at Furin [2] was determined as 19 nM.
Regarding `CC(=O)N[C@@H](CCCNC(=N)N)C(=O)N[C@@H](C)C(=O)N[C@H](C(=O)N[C@@H](CCCNC(=N)N)C(=O)N[C@@H](CCCNC(=N)N)C(=O)N[C@@H](CCCCN)C(=O)N[C@@H](CCCCN)C(=O)N[C@@H](CCCNC(=N)N)C(=O)N[C@H](C(N)=O)[C@@H](C)O)[C@@H](C)O`, at Furin [2], the inhibitory constant (Ki) is 28 nM.
Regarding `CC(=O)N[C@@H](CCCNC(=N)N)C(=O)N[C@@H](C)C(=O)N[C@@H](CCCNC(=N)N)C(=O)N[C@@H](CO)C(=O)N[C@@H](CCCNC(=N)N)C(=O)N[C@@H](CCCCN)C(=O)N[C@@H](CCCCN)C(=O)N[C@@H](CCCNC(=N)N)C(=O)N[C@H](C(N)=O)[C@@H](C)O`, the inhibitory constant (Ki) on Furin [2] is 9 nM.
